# Assay outcomes from PubChem BioAssay.
# Calpain2 inh = blocks pig calpain II enzyme activity; purified calpain II, fluorogenic peptide substrate, 30 min; hit rate 0.37% among 220,000; AID 1236; inhibition, % at 16 µM;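 active = inhibition above about 50%, limit read from the data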
# PMI activator = increases human mannose-6-phosphate isomerase activity. P34949. purified human PMI, coupled resazurin fluorescence, 20 min; hits give high values; 1 = vehicle control, 0 substrate-free wells. activation factor at 20 µM. hit rate 0.005% among 190,000;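 active = activation factor of 2 or more at 20 µM, relative to plate controls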
# WT yeast gro inh = growth inhibition of WT yeast, mitochondrial fusion screen; AID 1362; mitochondrial fusion phenotypic screen, WT strain; inhibition, % at 10 µM; hit rate 2.1% among 190,000; in the data active = inhibition above about 58%; tested in S. cerevisiae
# Lmaj promast = reduces viability of Leishmania major promastigotes; resazurin fluorescence viability; inhibition, % at 10 µM; hit rate 9% among 200,000; AID 1063; in the data active = inhibition above about 50%;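 also: promastigotes grown with compound for 44 hours at 28 °C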
# Rad51 HR inh = blocks human Rad51 in homologous recombination. Q06609. hRad51 DNA strand exchange, fluorescence dequenching. inhibition, % at 10 µM. hit rate 0.085% among 200,000. AID 1385;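 active = inhibition above 40% at the single screening dose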;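 also: 0% = DMSO control wells and 100% = blanks with heterologous ssDNA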
# Target sequence (Q06609 whole entry, looked up): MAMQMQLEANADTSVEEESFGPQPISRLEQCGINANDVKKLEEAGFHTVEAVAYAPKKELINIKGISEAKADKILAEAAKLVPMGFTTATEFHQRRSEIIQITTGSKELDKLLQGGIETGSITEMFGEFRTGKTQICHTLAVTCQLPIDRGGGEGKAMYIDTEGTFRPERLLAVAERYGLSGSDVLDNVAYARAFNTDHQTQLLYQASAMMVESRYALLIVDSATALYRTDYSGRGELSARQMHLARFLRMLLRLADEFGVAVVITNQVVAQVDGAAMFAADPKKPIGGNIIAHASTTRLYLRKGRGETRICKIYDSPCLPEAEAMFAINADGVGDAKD
#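 material = hRad51 filaments on single-stranded DNA | timing = filaments 15 min 37 °C, then compound 30 min | signal = FRET fluorescence dequenching, excitation 485 nm, emission 520 nm | benchmarks = control wells and blank wells on each plate | evaluation = percent inhibition relative to plate controls and blanks | compound = 10 µM final, single point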
# PMI act hi M6P = increases human PMI activity with near-saturating mannose 6-phosphate | P34949 | coupled PMI enzyme assay, resazurin fluorescence, 20 min; hits give high values; 1 = untreated enzyme, 0 = substrate-free blank | activation factor at 20 µM | hit rate 0.34% among 190,000;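 active = activation factor of 2 or more at 20 µM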
#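 test system = human PMI in coupled enzyme assay | medium = HEPES-buffered pH 7.4 with magnesium and detergent | also added = 1.0 mM mannose-6-phosphate substrate with 0.22 mM NADP+ | compound = 20 µM single dose | times = 20 min incubation at room temperature | measured by = resorufin fluorescence (Ex 544/Em 590 nm) from resazurin via diaphorase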
# Numbers without * were called inactive; i = inactive; x = no result given. In the library only some 9.8% were active in any assay of this set; here they are far more common.
SMILES,Calpain2 inh,PMI activator,WT yeast gro inh,Lmaj promast,Rad51 HR inh,PMI act hi M6P
COc1cc(CN(C)CCc2ccccc2)ccc1OCc1ccccc1,-17,1,-4,96*,2,1
COC(=O)C1CCN(CC(=O)NC(=O)NC2CCCCC2)CC1,-15,1.1,3,-6,4,1
O=S(=O)(Nc1nc2ccccc2nc1N1CCN(c2ccccn2)CC1)c1ccc(Cl)cc1,24,0.8,5,66*,-11,1
Cc1cccc(N(C(=O)c2nsc(Cl)c2Cl)C(C(=O)NC2CCCC2)c2ccc(O)cc2)c1 (centres undefined),-27,1,25,85*,x,1
CC1CCC(C(C)C)C(OCC(O)CN2CCN(Cc3ccccc3)CC2)C1 (centres undefined),-14,1,-7,93*,-7,1
CC(C)CNC(=O)c1cccc(NC(=O)c2ccco2)c1,31,0.9,1,79*,0,0.9
COC(=O)N/N=C/c1cn(Cc2ccccc2Cl)c2ccccc12,-16,0.8,-25,75*,6,0.8
Cc1cc(C(=O)NNS(=O)(=O)c2cccc(Cl)c2)nn1C(C)(C)C,4,x,x,x,9,x
CC(C)c1nnc(NC(=O)C2CCN(S(=O)(=O)c3ccc(-n4cnnn4)cc3)CC2)s1,23,0.9,6,-8,-36,0.9
CC(C)c1ccccc1NC(=O)CC1(CC(=O)O)CCCC1,3,x,x,x,18,x
CC(C)CNS(=O)(=O)c1ccc(CCC(=O)N2CCN(Cc3ccc4c(c3)OCO4)CC2)cc1,3,1,-12,0,11,1.1
CN(C)CCCN(C(=O)c1cccs1)c1nc(-c2ccccc2)cs1,13,1,-4,100*,2,1
Fc1ccc(-c2cc3nc(-c4ccccc4)cc(N4CCOCC4)n3n2)cc1,-478,1,x,6,2,1
CCCC(=O)Nc1ccc2nc(SCC(=O)Nc3ccc(N4CCOCC4)c(Cl)c3)sc2c1,-24,1,14,99*,-6,1.1
NC(=O)COC(=O)c1ccc(Cl)c(S(=O)(=O)N(Cc2ccccc2)c2ccc(Cl)cc2)c1,10,0.8,77*,-1,9,0.8
O=C1CSC(c2ccccc2F)N1CCN1CCCCC1 (centres undefined),24,1.1,-2,78*,-7,1
COc1ccc(OCC#CCN2CC(C)OC(C)C2)cc1 (centres undefined),0,0.9,2,57*,17,1
O=C(NC1CCCCC1)N1CCSC1=Nc1ccccc1,-9,0.9,60*,19,1,1
CCNc1nc(Sc2ccc(C)cc2)cc(C(F)(F)F)n1,27,0.9,85*,-2,2,1
CCOc1cc(NC(=S)NCCCN2CCOCC2)c(OCC)cc1NC(=O)c1cccc(C)c1,-134,x,16,-2,6,x
O=C(NNC(=S)NC(=O)c1sc2ccccc2c1Cl)c1ccc(Cl)cc1,-18,1,30,-4,-16,1.1
COc1ccc(/C=[N+](\[O-])C2N(c3ccccc3)C(=S)SC2(C)C)cc1OC (centres undefined),11,x,x,x,-3,x
Cc1[nH]c2ccc(-c3nnc(SCC(=O)NCc4ccco4)n3Cc3ccccc3)cc2c1C,-37,0.7,-3,97*,-9,0.8
CC(=O)c1cccc(CN2CCN(Cc3ccc(C)cc3)C(CCO)C2)c1 (centres undefined),-24,0.9,6,79*,18,0.6
Oc1c(C(Nc2ccccn2)c2ccccn2)ccc2cccnc12 (centres undefined),-31,0.9,-15,100*,x,0.8
SMILES,Calpain2 inh,PMI activator,WT yeast gro inh,Lmaj promast,Rad51 HR inh,PMI act hi M6P
O=C(Cc1ccccc1)Nc1cccc(N2C(=O)C=CC2=O)c1,-25,1.5,-2,3,x,2.1*
O=c1cc(-c2c(F)c(F)c(F)c(F)c2F)oc2ccccc12,-3,0.9,4,16,-2,1
CC(CCc1ccccc1)NC(=O)Cc1cccs1 (centres undefined),-60,0.9,-7,-4,4,0.9
COc1ccc(OC)c(NC(=S)N(CCc2c(C)[nH]c3ccc(C)cc23)Cc2cccs2)c1,15,0.9,18,84*,x,0.8
CNC(=O)c1ccsc1NC(=O)c1ccc(S(=O)(=O)N2CCCc3ccccc32)cc1,-41,0.9,52,100*,x,1
O=C(CNC(=O)c1ccc(Cl)cc1Cl)NCCCn1ccnc1,7,0.9,-15,-3,8,0.9
CCOc1ccccc1NC(=O)c1cccc(S(=O)(=O)N(Cc2ccccc2)c2ccccc2OC)c1,14,0.8,2,86*,-7,1
CN1CCN(Cc2nc3ccccc3c(=O)n2CC#N)CC1,-5,1,-5,-2,6,1
O=C(CN(C(=O)c1ccccc1Cl)N1C(=O)C2C3C=CC(C3)C2C1=O)c1cccs1 (centres undefined),6,0.9,-4,-1,-4,0.9
COC(=O)C1CCN(Cc2ccc(OCCCN3CCN(c4ccc([N+](=O)[O-])cc4)CC3)cc2)CC1,-7,0.9,34,96*,-1,0.9
Cc1cc(C)c2[nH]c(=O)c(C(c3nnnn3Cc3ccc4c(c3)OCO4)N3CCC(C)CC3)cc2c1 (centres undefined),-50,1,-3,76*,-2,0.9
O=C(Nc1ccc(S(=O)(=O)N2CCCC2)cc1)c1ccc(CN2CCc3ccccc3C2)cc1,9,1,37,90*,-1,1
CN1CCN(C(=S)c2ccc(N(C)C)cc2)CC1,16,1,1,94*,1,1
Cc1c(-n2c(SC(C)C(=O)NC(N)=O)nc3ccccc3c2=O)c(=O)n(-c2ccccc2)n1C (centres undefined),-23,1,-11,-1,-7,1
CCCC(=O)OC(C(=O)Nc1cc(C(F)(F)F)ccc1Cl)c1ccccc1 (centres undefined),37,0.9,49,90*,-4,0.9
O=C(CSc1ccccc1)NCCCc1ccccc1,19,1,-2,-1,-5,1
COc1ccc(Cl)cc1NC(=O)C1COc2ccccc2O1 (centres undefined),-2,0.9,52,22,-9,1
CC(C)(C)C(=O)N1CCN(c2ccc([N+](=O)[O-])c(-n3nc(-c4ccccc4)c4ccccc4c3=O)c2)CC1,-41,1,-1,57*,15,1
COCc1[nH]nc2c1C(c1sccc1C)C(C#N)=C(N)O2 (centres undefined),-36,1.1,-36,72*,x,1
Cc1cc(CN2CCN(CCC#N)CC2)c(O)c(C2(C)CCCCC2)c1,-27,0.8,84*,22,-6,0.9
Cc1ccc2c(c1)C1CN(C)CCC1N2C(=O)COc1ccccc1F (centres undefined),20,x,x,x,13,x
O=C(CN(CCc1ccccc1)C(=O)Cn1nnc(-c2cccs2)n1)NCc1ccco1,-20,0.9,10,5,-2,0.9
CC(=O)c1cccc(Nc2cc(C)nc3c(C)cc(C)cc23)c1,-1,1.1,-28,100*,-2,1
